ChEMBL document CHEMBL5260803, “Discovery of Novel, Orally Bioavailable β-Amino Acid Azaindole Inhibitors of Influenza PB2” (ACS Med Chem Lett, 2017)

Tests used:
Type in all cases: functional, organism-based
Influenza A virus [1] = assay: Antiviral activity against oseltamivir resistant Influenza A virus A/Georgia/20/2006 (H1N1) infected in MDCK cells incubated for 72 hrs by cell protection assay
Method in brief: (§1)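 MDCK cells incubated with test compound and influenza A virus for 72 h. EC50 is the concentration giving 50% cell protection, reported as the mean of N=3. Oseltamivir resistant or sensitive status was assigned by externally validated phenotypic or genetic analysis.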

Influenza A virus [2] = assay: Antiviral activity against oseltamivir resistant Influenza A virus A/Texas/12/2007 (H3N2) infected in MDCK cells incubated for 72 hrs by cell protection assay; method in brief: as §1
Influenza A virus [3] = assay: Antiviral activity against oseltamivir resistant Influenza A virus A/Texas/48/2009 (H1N1) infected in MDCK cells incubated for 72 hrs by cell protection assay; method in brief: as §1

## CC(C)(C)[C@@H](CC(=O)O)Nc1nc(-c2c[nH]c3ncc(F)cc23)ncc1F
Influenza A virus [1]
  EC50: 2 nM
Influenza A virus [2]
  EC50: 30 nM
Influenza A virus [3]
  EC50: 2 nM
